The source of these data is ChEMBL document CHEMBL1126276, “Synthesis and antimalarial properties of 1-imino derivatives of 7-chloro-3-substituted-3,4-dihydro-1,9(2H,10H)-acridinediones and related structures” (J Med Chem, 1992).

Structures are written as SMILES.

Common to all, as to format: functional
Experiment [1] concerns Plasmodium berghei. Nature of the experiment: Antimalarial activity in Plasmodium berghei infected mice (Mus musculus) after subcutaneous 160 mg/kg dose. The gist of the method:
(§1)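 Normal drug-sensitive P. berghei strain in mice. Compound dissolved or suspended in sesame or peanut oil, given parenterally as a single subcutaneous dose 72 h postinfection.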

Experiment [2] concerns Plasmodium berghei. As to the kind of experiment: Antimalarial activity in Plasmodium berghei infected mice (Mus musculus) after subcutaneous 320 mg/kg dose. The gist of the method:
as §1

Experiment [3] deals with Plasmodium berghei. As to the kind of experiment: Antimalarial activity in Plasmodium berghei infected mice (Mus musculus) after subcutaneous 640 mg/kg dose. The essentials: as §1
Experiment [4] relates to Plasmodium berghei. As to the kind of experiment: (§2) Antimalarial activity in Plasmodium berghei infected mice (Mus musculus) after 80 mg/kg subcutaneous dose. The essentials:
as §1

Experiment [5] deals with Plasmodium berghei. Nature of the experiment: Antimalarial activity in Plasmodium berghei infected mice (Mus musculus) after 160 mg/kg subcutaneous dose. The essentials: (§3)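 […] in mice infected with a normal drug-sensitive P. berghei strain. Compound dissolved or suspended in sesame or peanut oil, given as a single subcutaneous dose 72 h postinfection.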

Experiment [6] relates to Plasmodium berghei. As to the kind of experiment: Antimalarial activity in Plasmodium berghei infected mice (Mus musculus) after 20 mg/kg subcutaneous dose. The essentials:
as §3

In experiment [7] the test system is Plasmodium berghei. The description is as §2. The essentials:
as §3
The source holds these as a separate data set.

The test system of experiment [8] is Plasmodium berghei. As to the kind of experiment: (§4) Antimalarial activity in Plasmodium berghei infected mice (Mus musculus) after 40 mg/kg subcutaneous dose. The gist of the method: as §3
For experiment [9], the system named is Plasmodium berghei. The description is as §4. The essentials: as §1
This is another data set of the same source.

Experiment [10] concerns Plasmodium berghei. As to the kind of experiment: Antimalarial activity Plasmodium berghei infected mice (Mus musculus) after 640 mg/kg subcutaneous dose. The gist of the method:
as §3

For `CCN(CC)CCC/N=C1\CC(c2ccc(Cl)c(Cl)c2)Cc2c1c(=O)c1cc(Cl)ccc1n2O` (stereo unspecified), the “No. of cured mice” value in experiment [1] was 4; in [2], 5; in [3], 5; in [4], 2. Besides, the “Delta mean survival time” value in [5] is reported as 12.7; in [6], 5.8; in [7], 11.7; in experiment [8], 3.5.
For `O=c1c2c(n(O)c3ccc(Cl)cc13)CC(c1ccc(Cl)c(Cl)c1)C/C2=N\CCCN(CCO)CCO` (stereo unspecified), the “No. of cured mice” value was found to be 4 in experiment [1], 5 in [2], 5 in [3] and 1 in [4]. The “Delta mean survival time” value in experiment [5] is 10.6; in [6] it was 1.2; in experiment [7] it was 7.9; in experiment [8], 5.6.
In the case of `C=CCNCC/N=C1\CC(c2cccc(C(F)(F)F)c2)Cc2c1c(=O)c1cc(Cl)ccc1n2O` (stereo unspecified), the “No. of cured mice” value in [1] came out at 5; in [2], 5; in experiment [9] it was 2; in experiment [3], 5; in experiment [4], 1. For the same compound, the “Delta mean survival time” value in experiment [6] was determined as 3; in experiment [7], 9.4; in [8] it was 5.9.
On to `CC1/C(=N\CCCN(C)C)c2c(nc3ccc(Cl)cc3c2O)CC1c1ccc(Cl)c(Cl)c1` (trans isomer), for which the “No. of cured mice” value in experiment [1] came out at 5; in [2] it was 5; in experiment [9] (40 mg/kg) it was 1; in experiment [4], 4. In addition, the results for the “Delta mean survival time” value in experiment [6] (20 mg/kg), in experiment [7] (80 mg/kg) and in experiment [8] (40 mg/kg) were 5.3, 15 and 7.2, respectively.
For the compound `CCCCNCCC/N=C1\CC(c2ccc(Cl)c(Cl)c2)Cc2c1c(=O)c1cc(Cl)ccc1n2O` (stereo unspecified), the “No. of cured mice” value is listed as 4 in experiment [1], 5 in [2], 5 in [3] and 1 in experiment [4]. Besides, the “Delta mean survival time” value is 10.6 in experiment [5], 4.4 in experiment [6], 9.1 in experiment [7] and 9.4 in [8].
As to `CN(C)CCC/N=C1\CC(c2ccc(Cl)c(C(F)(F)F)c2)Cc2nc3ccc(Cl)cc3c(O)c21` (stereo unspecified), the “No. of cured mice” value was determined as 5 in [1]; 5 in [2]; 4 in experiment [9]; 5 in experiment [3]; 5 in experiment [4]. In addition, the “Delta mean survival time” value amounted to 7.5 in [6] and 8.7 in experiment [8].
Take `C=CCn1c2c(c(=O)c3cc(Cl)ccc31)C(=O)CC(c1ccc(C(F)(F)F)cc1)C2` (stereo unspecified): the “No. of cured mice” value in experiment [9] is 1; in experiment [3], 4. Also, the “Delta mean survival time” value in experiment [5] amounted to 12.6; in [10], 15; in [8], 8.5.
Take `CCN(CC)CCCCCCC/N=C1\CC(c2ccc(C(F)(F)F)cc2)Cc2nc3ccc(Cl)cc3c(O)c21` (stereo unspecified): the “No. of cured mice” value in [1] turned out to be 3; in experiment [9], 4; in experiment [3], 3. Further, the “Delta mean survival time” value in [5] is given as 23.1; in [10], 0.1; in experiment [8] it was 9.6.
On to `NCC/N=C1\CC(c2ccc(Cl)cc2Cl)Cc2nc3ccc(Cl)cc3c(O)c21` (stereo unspecified), for which the “No. of cured mice” value in experiment [1], in experiment [9] and in experiment [3] was 5 each time.
In the case of `CCN(CC)CC/N=C1\CC(c2ccc(C(F)(F)F)cc2)Cc2nc3ccc(Cl)cc3c(O)c21` (stereo unspecified), the “No. of cured mice” value came out at 5 in [1], 3 in experiment [9] and 5 in experiment [3]. Besides, the “Delta mean survival time” value in experiment [8] is reported as 17.6.
Turning to `CN(C)CCC/N=C1\CC(c2ccc(Cl)c(Cl)c2)Cc2nc3ccc(Cl)cc3c(O)c21` (stereo unspecified), the “No. of cured mice” value in experiment [1] came out at 5; in experiment [2], 5; in experiment [9], 3; in [3], 5; in [4], 4. For the same compound, the “Delta mean survival time” value is on record as 9.2 in experiment [6], 11.8 in experiment [7] and 9.8 in [8].
On to `CN(C)CCC/N=C1\CC(c2ccc(Cl)c(Cl)c2)Cc2c1c(=O)c1cc(Cl)ccc1n2O` (stereo unspecified), for which the “No. of cured mice” value is 5 in [1]; 5 in [2]; 3 in experiment [9]; 5 in experiment [3]; 3 in experiment [4]. Moreover, the “Delta mean survival time” value in [6] came out at 7.1; in experiment [7] it was 17.2; in [8] it was 12.7.
For `CN(C)CCC/N=C1/c2c([nH]c3ccc(Cl)cc3c2=O)CC(c2ccc(Cl)c(Cl)c2)C1c1ccccc1` (stereo unspecified), the “No. of cured mice” value in [1] is on record as 2; in experiment [2], 5; in experiment [3] it was 5; in [4], 1. Besides, the “Delta mean survival time” value is 12.2 in [5], 3.1 in experiment [6], 14.2 in experiment [7] and 7.7 in experiment [8].
Take `CC1C(=O)c2c(nc3ccc(Cl)cc3c2O)CC1c1ccc(Cl)c(Cl)c1` (stereo unspecified): the “No. of cured mice” value came to 5 in [1]; 5 in [2]; 3 in experiment [9]; 5 in experiment [3]; 5 in experiment [4]. The “Delta mean survival time” value in experiment [6] is on record as 8.2; in [8], 10.8.
For the compound `CCN(CC)CCCC(C)/N=C1\CC(c2ccc(Cl)c(Cl)c2)Cc2c1c(=O)c1cc(Cl)ccc1n2O` (stereo unspecified), the “No. of cured mice” value worked out at 5 in experiment [1]; 5 in experiment [2]; 1 in [9]; 5 in experiment [3]; 1 in experiment [4]. Moreover, the “Delta mean survival time” value is listed as 9.6 in [7] and 6.1 in [8].
Take `CCCCNC(CC)C/N=C1\CC(c2cccc(C(F)(F)F)c2)Cc2c1c(=O)c1cc(Cl)ccc1n2O` (stereo unspecified): the “No. of cured mice” value in experiment [1] was determined as 5; in experiment [2], 5; in experiment [3], 5; in experiment [4] it was 1. The “Delta mean survival time” value is given as 5.6 in [6], 10.9 in experiment [7] and 6.8 in experiment [8].
For the compound `CC(C/N=C1\CC(c2ccc(C(F)(F)F)cc2)Cc2nc3ccc(Cl)cc3c(O)c21)N(C)C` (stereo unspecified), the “No. of cured mice” value in experiment [1], in [9] and in experiment [3] was 5 each time.
For `CC1C(=O)c2c(n(O)c3ccc(Cl)cc3c2=O)CC1c1ccc(C(F)(F)F)cc1` (stereo unspecified), the “No. of cured mice” value is listed as 5 in [1], 5 in experiment [2], 5 in [3] and 2 in [4]. The “Delta mean survival time” value in experiment [6] is reported as 5.2; in [7] it was 14.1; in [8], 7.8.
With `CCN(CCO)CCC/N=C1\CC(c2ccc(Cl)c(Cl)c2)Cc2c1c(=O)c1cc(Cl)ccc1n2O` (stereo unspecified), the “No. of cured mice” value in experiment [1] is listed as 3; in experiment [2], 5; in [3] it was 5; in experiment [4], 1. The “Delta mean survival time” value worked out at 10.1 in experiment [5], 9.6 in experiment [7] and 8.6 in experiment [8].
As to `CC(C/N=C1\CC(c2cccc(C(F)(F)F)c2)Cc2c1c(=O)c1cc(Cl)ccc1n2O)N(C)C` (stereo unspecified), the “No. of cured mice” value is listed as 2 in experiment [1], 5 in experiment [2], 1 in [9] and 5 in experiment [3]. Also, the “Delta mean survival time” value in experiment [5] was determined as 8.6; in experiment [6], 4; in experiment [7], 9.2; in [8], 11.9.
Take `CCCC/N=C1\CC(c2ccc(C(F)(F)F)cc2)Cc2c1c(=O)c1cc(Cl)ccc1n2O` (stereo unspecified): the “No. of cured mice” value in experiment [1] is on record as 5; in experiment [2] it was 5; in experiment [9], 1; in experiment [3], 5; in experiment [4] it was 3. For the same compound, the “Delta mean survival time” value is 5.3 in [6], 10.2 in experiment [7] and 8.5 in experiment [8].
Consider `CCCCN(CCCC)CC/N=C1\CC(c2cccc(C(F)(F)F)c2)Cc2c1c(=O)c1cc(Cl)ccc1n2O` (stereo unspecified), for which the “No. of cured mice” value in [1] is 3; in experiment [2] it was 5; in [9], 1; in experiment [3] it was 5. Besides, the “Delta mean survival time” value in experiment [5] came out at 11.6; in experiment [6], 5.4; in experiment [7] it was 7; in [8], 9.6.
As to `CCN(CC/N=C1\CC(c2ccc(Cl)c(Cl)c2)Cc2c1c(=O)c1cc(Cl)ccc1n2O)CC(C)(C)O` (stereo unspecified), the “No. of cured mice” value is listed as 5 in [1], 5 in [2] and 4 in experiment [4]. Further, the “Delta mean survival time” value in [6] is on record as 6.3; in [7] it was 8; in experiment [8], 8.2.
